Experimental data reported in ChEMBL document CHEMBL4373697, “Cyclization of RGD Peptides by Suzuki-Miyaura Cross-Coupling” (J Med Chem, 2019).

Columns and labels:
Integrin alpha-V/beta-3 [1] = biological target: T1, Integrin alpha-V/beta-3 (Homo sapiens, UniProt P05106+P06756); assay: Binding affinity to integrin alphavbeta3 receptor in human WM115 cells assessed as inhibition of cell adhesion to vitronectin after 0.5 hr by fluorescence assay; assay type: cell-based
Integrin alpha-V/beta-3 [2] = biological target: T1, Integrin alpha-V/beta-3; assay: Inhibition of human vitronectin binding to human integrin alphavbeta3 receptor after 1 hr by ELISA; assay type: protein-complex assay
Integrin alpha-5/beta-1 = Integrin alpha-5/beta-1 (Homo sapiens, UniProt P05556+P08648); assay: Inhibition of human fibronectin binding to human integrin alpha5beta1 incubated for 1 hr by ELISA; assay type: protein-complex assay
[3] = biological target: Integrin alpha-IIb/beta-3 (Homo sapiens, UniProt P05106+P08514); assay: Inhibition of human fibronectin binding to human Integrin alpha2b beta3 receptor incubated for 1 hr by ELISA; assay type: protein-complex assay
[4] = Half-life in human plasma at 500 uM incubated for 24 hrs and measured up to 24 hrs by LC-MS analysis; assay type: ADME, cell-free
In short: (§1)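 Compound from DMSO stock (final DMSO ≤1%) in human citrate plasma, pH 7.5, incubated at 37 °C, 400 rpm, for 24 h. Aliquots were taken at 0, 1, 3, 6, 8 and 24 h and quenched with cold acetonitrile containing warfarin (50 µM final) as internal standard, then centrifuged. Supernatant was run by LC-MS; UV peak area was compared with the internal standard.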

[5] = Half-life in human plasma at 250 uM incubated for 24 hrs and measured up to 24 hrs by LC-MS analysis; assay type: ADME, cell-free; in short: as §1

Sequence of Integrin alpha-5/beta-1 (P05556 21-798 limits assumed): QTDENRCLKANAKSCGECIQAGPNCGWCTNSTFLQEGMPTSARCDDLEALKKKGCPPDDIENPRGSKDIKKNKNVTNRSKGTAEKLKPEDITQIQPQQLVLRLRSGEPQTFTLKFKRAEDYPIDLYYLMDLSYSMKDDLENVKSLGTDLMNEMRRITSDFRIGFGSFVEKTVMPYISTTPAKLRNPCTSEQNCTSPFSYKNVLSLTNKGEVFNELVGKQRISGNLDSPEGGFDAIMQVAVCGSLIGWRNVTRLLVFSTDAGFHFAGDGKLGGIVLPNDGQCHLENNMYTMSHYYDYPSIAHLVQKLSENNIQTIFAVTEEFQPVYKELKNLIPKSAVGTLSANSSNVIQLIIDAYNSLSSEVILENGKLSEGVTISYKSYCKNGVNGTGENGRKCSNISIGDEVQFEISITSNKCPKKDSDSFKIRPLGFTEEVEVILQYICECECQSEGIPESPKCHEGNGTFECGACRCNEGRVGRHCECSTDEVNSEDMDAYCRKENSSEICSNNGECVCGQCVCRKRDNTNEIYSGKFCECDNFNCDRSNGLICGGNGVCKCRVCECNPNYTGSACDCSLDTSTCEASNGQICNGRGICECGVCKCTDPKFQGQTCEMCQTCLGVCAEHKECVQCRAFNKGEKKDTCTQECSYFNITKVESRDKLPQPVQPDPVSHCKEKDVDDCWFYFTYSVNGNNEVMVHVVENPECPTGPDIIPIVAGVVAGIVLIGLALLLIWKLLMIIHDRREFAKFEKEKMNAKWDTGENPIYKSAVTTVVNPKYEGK
Sequence of Integrin alpha-5/beta-1 (P08648 42-894 limits assumed): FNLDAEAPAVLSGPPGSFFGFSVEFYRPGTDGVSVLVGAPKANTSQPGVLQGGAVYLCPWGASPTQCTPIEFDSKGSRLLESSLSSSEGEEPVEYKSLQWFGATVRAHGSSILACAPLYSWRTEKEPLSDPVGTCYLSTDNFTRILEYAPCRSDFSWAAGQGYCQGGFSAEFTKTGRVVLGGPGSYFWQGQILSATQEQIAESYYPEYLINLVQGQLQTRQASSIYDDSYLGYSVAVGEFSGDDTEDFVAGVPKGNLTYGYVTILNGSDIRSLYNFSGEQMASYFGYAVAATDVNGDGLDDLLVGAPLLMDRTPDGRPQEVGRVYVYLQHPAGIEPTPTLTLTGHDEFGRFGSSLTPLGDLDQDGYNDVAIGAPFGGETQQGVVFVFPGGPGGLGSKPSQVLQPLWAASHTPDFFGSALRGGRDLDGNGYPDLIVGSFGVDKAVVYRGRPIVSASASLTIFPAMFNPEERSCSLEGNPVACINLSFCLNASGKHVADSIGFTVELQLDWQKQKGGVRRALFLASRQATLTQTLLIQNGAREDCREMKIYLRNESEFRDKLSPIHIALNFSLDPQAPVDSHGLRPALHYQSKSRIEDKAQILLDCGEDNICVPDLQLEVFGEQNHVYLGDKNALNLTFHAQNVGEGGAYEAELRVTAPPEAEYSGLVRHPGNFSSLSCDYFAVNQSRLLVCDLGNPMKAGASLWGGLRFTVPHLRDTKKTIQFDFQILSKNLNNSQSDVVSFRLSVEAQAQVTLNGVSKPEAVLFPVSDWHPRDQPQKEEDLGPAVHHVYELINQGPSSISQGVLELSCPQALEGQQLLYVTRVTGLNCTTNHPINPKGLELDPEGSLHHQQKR
Sequence of Integrin alpha-5/beta-1 (P08648 895-1049 limits assumed): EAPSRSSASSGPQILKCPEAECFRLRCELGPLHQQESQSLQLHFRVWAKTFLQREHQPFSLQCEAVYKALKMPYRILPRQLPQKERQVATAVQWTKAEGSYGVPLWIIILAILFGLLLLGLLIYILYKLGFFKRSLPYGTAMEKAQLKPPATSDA
T1 sequence (P05106 27-788 limits assumed): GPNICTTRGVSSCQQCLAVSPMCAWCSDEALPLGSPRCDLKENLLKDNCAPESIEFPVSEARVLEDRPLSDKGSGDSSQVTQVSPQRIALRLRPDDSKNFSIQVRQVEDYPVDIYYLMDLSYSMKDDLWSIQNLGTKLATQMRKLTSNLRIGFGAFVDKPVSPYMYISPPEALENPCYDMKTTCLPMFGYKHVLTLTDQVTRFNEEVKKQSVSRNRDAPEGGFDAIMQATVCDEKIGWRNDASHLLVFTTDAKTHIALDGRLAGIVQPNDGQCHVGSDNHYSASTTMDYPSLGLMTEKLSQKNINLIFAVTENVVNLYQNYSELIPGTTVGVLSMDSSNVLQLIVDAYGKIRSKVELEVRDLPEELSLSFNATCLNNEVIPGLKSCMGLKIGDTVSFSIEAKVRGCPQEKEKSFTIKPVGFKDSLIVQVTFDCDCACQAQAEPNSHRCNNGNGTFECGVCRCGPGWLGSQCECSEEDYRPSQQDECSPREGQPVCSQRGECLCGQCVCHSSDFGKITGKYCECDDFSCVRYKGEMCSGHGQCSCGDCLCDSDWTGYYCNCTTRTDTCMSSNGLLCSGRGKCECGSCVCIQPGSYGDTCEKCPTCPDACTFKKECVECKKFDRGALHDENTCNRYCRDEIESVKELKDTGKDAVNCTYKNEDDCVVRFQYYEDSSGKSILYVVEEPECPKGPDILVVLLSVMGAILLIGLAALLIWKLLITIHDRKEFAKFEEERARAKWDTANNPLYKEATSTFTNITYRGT
T1 sequence (P06756 31-889 limits assumed): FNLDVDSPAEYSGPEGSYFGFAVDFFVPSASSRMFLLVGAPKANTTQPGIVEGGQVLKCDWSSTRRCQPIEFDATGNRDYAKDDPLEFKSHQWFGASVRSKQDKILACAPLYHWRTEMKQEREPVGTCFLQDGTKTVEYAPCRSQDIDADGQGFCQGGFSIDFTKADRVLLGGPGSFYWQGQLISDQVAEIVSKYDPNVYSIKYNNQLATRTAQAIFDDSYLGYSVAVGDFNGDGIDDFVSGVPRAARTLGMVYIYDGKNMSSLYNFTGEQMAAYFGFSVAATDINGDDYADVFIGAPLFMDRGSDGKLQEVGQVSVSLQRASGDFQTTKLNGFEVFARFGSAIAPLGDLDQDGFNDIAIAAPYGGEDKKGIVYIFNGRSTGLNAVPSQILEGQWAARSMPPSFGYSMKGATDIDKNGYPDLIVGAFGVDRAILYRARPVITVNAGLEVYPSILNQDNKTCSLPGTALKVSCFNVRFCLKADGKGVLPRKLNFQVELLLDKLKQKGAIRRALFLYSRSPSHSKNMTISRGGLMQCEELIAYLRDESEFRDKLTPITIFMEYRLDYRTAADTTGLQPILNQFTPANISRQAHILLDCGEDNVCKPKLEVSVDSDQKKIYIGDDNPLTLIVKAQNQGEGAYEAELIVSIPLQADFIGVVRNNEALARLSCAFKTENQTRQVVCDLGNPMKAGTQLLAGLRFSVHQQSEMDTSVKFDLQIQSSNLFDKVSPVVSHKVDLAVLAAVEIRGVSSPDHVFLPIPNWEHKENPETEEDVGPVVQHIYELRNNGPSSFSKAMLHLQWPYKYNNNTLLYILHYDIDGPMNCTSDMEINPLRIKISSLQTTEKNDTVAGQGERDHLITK
T1 sequence (P06756 891-1048 limits assumed): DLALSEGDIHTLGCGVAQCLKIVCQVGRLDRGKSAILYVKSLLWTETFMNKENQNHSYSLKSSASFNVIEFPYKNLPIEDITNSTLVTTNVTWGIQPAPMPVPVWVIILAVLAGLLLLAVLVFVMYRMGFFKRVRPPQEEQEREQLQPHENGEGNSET
Sequence of Integrin alpha-IIb/beta-3 (P05106 27-788 limits assumed): as the sequence (P05106 27-788 limits assumed) above
Sequence of Integrin alpha-IIb/beta-3 (P08514 32-887 limits assumed): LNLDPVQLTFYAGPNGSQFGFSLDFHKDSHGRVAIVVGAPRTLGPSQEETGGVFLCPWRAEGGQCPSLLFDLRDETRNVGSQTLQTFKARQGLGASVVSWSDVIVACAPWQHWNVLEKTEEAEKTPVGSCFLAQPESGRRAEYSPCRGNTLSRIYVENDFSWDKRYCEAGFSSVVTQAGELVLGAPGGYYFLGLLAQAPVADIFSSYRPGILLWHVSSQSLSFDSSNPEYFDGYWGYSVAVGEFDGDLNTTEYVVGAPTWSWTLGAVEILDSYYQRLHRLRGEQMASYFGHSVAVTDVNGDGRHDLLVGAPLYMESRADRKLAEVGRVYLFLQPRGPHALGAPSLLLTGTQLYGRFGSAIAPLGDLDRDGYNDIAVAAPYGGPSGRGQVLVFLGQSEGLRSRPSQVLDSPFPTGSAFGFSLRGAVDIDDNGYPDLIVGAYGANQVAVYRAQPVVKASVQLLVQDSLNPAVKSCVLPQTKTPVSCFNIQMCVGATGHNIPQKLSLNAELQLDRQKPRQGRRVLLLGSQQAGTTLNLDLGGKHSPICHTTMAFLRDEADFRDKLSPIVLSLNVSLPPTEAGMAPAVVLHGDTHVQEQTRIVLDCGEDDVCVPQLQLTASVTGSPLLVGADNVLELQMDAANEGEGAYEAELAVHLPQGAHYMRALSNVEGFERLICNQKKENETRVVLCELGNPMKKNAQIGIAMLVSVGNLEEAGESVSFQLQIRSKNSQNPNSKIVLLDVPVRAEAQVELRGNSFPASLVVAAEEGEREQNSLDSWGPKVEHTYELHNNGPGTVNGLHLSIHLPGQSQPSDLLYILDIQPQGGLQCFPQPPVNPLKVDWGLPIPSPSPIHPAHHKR
Sequence of Integrin alpha-IIb/beta-3 (P08514 891-1039 limits assumed): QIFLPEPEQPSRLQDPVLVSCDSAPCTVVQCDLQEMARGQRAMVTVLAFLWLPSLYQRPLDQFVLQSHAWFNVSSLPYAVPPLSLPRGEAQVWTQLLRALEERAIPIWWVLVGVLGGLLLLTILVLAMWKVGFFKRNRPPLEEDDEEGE

Structure (SMILES)	IC50 (Integrin alpha-V/beta-3 [1]) [nM]	IC50 (Integrin alpha-V/beta-3 [2]) [nM]	IC50 (Integrin alpha-5/beta-1) [nM]	IC50 [3] [nM]	half-life at 500 µM [4] [min]	half-life at 250 µM [5] [min]
CN1C(=O)[C@@H](Cc2ccccc2)NC(=O)[C@H](CC(=O)O)NC(=O)CNC(=O)[C@H](CCCNC(=N)N)NC(=O)c2ccc(cc2)-c2cccc3c(c[nH]c23)C[C@H]1C(N)=O	> 500000	95.2	2160	–	–	–
CN1C(=O)[C@H](Cc2ccccc2)NC(=O)[C@H](CC(=O)O)NC(=O)CNC(=O)[C@H](CCCNC(=N)N)NC(=O)c2ccc(cc2)-c2ccc3c(c[nH]c3c2)C[C@@H]1C(N)=O	244000	14.9	2720	> 10000	–	–
N=C(N)NCCC[C@@H]1NC(=O)c2ccc(cc2)-c2cccc3c(c[nH]c23)C[C@@H](C(N)=O)NC(=O)[C@@H](Cc2ccccc2)NC(=O)[C@H](CC(=O)O)NC(=O)CNC1=O	> 500000	579	5670	–	–	–
N=C(N)NCCC[C@@H]1NC(=O)c2ccc(cc2)-c2cccc3c(c[nH]c23)C[C@@H](C(N)=O)NC(=O)[C@H](CC(=O)O)NC(=O)CNC1=O	> 500000	491	3660	–	–	–
CN1C(=O)[C@H](Cc2ccccc2)NC(=O)[C@H](CC(=O)O)NC(=O)CNC(=O)[C@H](CCCNC(=N)N)NC(=O)c2ccc(cc2)-c2cccc3c(c[nH]c23)C[C@@H]1C(N)=O	11100	23	835	> 10000	–	–
N=C(N)NCCC[C@@H]1NC(=O)c2ccc(cc2)-c2cccc3c(c[nH]c23)C[C@H](C(N)=O)NC(=O)[C@H](Cc2ccccc2)NC(=O)[C@H](CC(=O)O)NC(=O)CNC1=O	51000	17.7	9290	> 10000	–	–
N=C(N)NCCC[C@@H]1NC(=O)c2ccc(cc2)-c2ccc3c(c[nH]c3c2)C[C@H](C(N)=O)NC(=O)[C@H](Cc2ccccc2)NC(=O)[C@H](CC(=O)O)NC(=O)CNC1=O	310000	59.2	> 10000	–	–	–
N=C(N)NCCC[C@@H]1NC(=O)c2ccc(cc2)-c2cccc3c(c[nH]c23)C[C@H](C(N)=O)NC(=O)[C@H](CC(=O)O)NC(=O)CNC1=O	> 500000	41.3	5940	> 10000	–	–
N=C(N)NCCC[C@@H]1NC(=O)c2cccc(c2)-c2cccc3c(c[nH]c23)C[C@@H](C(N)=O)NC(=O)[C@H](CC(=O)O)NC(=O)CNC1=O	> 500000	19	8030	–	–	–
CN1C(=O)[C@H](CC(=O)O)NC(=O)CNC(=O)[C@H](CCCNC(=N)N)NC(=O)c2ccc(cc2)-c2cccc3c(c[nH]c23)C[C@H]1C(N)=O	> 500000	239	> 10000	–	–	–
N=C(N)NCCC[C@@H]1NC(=O)c2cccc(c2)-c2cccc3c(c[nH]c23)C[C@@H](C(N)=O)NC(=O)[C@@H](Cc2ccccc2)NC(=O)[C@H](CC(=O)O)NC(=O)CNC1=O	> 500000	65	983	–	–	–
CN1C(=O)[C@H](CC(=O)O)NC(=O)CNC(=O)[C@H](CCCNC(=N)N)NC(=O)c2ccc(cc2)-c2cccc3c(c[nH]c23)C[C@@H]1C(N)=O	> 500000	537	> 10000	–	–	–
CCN(CC)CCOC(=O)c1ccc(N)cc1 [PROCAINE]	–	–	–	–	–	30

Further lines, results first:

IC50 (Integrin alpha-V/beta-3 [1]) [nM]	IC50 (Integrin alpha-V/beta-3 [2]) [nM]	IC50 (Integrin alpha-5/beta-1) [nM]	IC50 [3] [nM]	half-life at 500 µM [4] [min]	half-life at 250 µM [5] [min]	Structure (SMILES)
> 500000	38.9	419	–	–	–	CN1C(=O)[C@H](Cc2ccccc2)NC(=O)[C@H](CC(=O)O)NC(=O)CNC(=O)[C@H](CCCNC(=N)N)NC(=O)CCCCCc2cccc3c(c[nH]c23)C[C@@H]1C(N)=O
250000	12.8	325	5030	–	–	CN1C(=O)[C@H](Cc2ccccc2)NC(=O)[C@H](CC(=O)O)NC(=O)CNC(=O)[C@H](CCCNC(=N)N)NC(=O)CCc2cccc3c(c[nH]c23)C[C@@H]1C(N)=O
> 500000	36.2	563	–	–	–	CN1C(=O)[C@H](Cc2ccccc2)NC(=O)[C@H](CC(=O)O)NC(=O)CNC(=O)[C@H](CCCNC(=N)N)NC(=O)CCCCc2cccc3c(c[nH]c23)C[C@@H]1C(N)=O
9400	5.4 to 13.9	547	5800	> 1440	–	CN1C(=O)[C@H](Cc2ccccc2)NC(=O)[C@H](CC(=O)O)NC(=O)CNC(=O)[C@H](CCCNC(=N)N)NC(=O)c2cccc(c2)-c2cccc3c(c[nH]c23)C[C@@H]1C(N)=O
158000	64.6	1.92	–	–	–	CN1C(=O)[C@H](Cc2ccccc2)NC(=O)[C@H](CC(=O)O)NC(=O)CNC(=O)[C@H](CCCNC(=N)N)NC(=O)c2ccccc2-c2cccc3c(c[nH]c23)C[C@@H]1C(N)=O
> 500000	34	154	–	–	–	CN1C(=O)[C@H](Cc2ccccc2)NC(=O)[C@H](CC(=O)O)NC(=O)CNC(=O)[C@H](CCCNC(=N)N)NC(=O)CCCc2cccc3c(c[nH]c23)C[C@@H]1C(N)=O
